Results published in ChEMBL document CHEMBL4004857, “Synthesis and biological evaluation of novel pyrazolic chalcone derivatives as novel hepatocellular carcinoma therapeutics” (Eur J Med Chem, 2017).
The source made the active and inactive calls. The calls are words filed in the database; no cut-off is given here.

Key:
[1] = molecular target: T1, Retinoblastoma-associated protein (Homo sapiens) (UniProt P06400); test: Inhibition of retinoblastoma phosphorylation in human HepG2 cells at cytotoxic IC100 measured after 24 hrs by Western blot method; assay type: cell-based
T1 sequence (whole entry): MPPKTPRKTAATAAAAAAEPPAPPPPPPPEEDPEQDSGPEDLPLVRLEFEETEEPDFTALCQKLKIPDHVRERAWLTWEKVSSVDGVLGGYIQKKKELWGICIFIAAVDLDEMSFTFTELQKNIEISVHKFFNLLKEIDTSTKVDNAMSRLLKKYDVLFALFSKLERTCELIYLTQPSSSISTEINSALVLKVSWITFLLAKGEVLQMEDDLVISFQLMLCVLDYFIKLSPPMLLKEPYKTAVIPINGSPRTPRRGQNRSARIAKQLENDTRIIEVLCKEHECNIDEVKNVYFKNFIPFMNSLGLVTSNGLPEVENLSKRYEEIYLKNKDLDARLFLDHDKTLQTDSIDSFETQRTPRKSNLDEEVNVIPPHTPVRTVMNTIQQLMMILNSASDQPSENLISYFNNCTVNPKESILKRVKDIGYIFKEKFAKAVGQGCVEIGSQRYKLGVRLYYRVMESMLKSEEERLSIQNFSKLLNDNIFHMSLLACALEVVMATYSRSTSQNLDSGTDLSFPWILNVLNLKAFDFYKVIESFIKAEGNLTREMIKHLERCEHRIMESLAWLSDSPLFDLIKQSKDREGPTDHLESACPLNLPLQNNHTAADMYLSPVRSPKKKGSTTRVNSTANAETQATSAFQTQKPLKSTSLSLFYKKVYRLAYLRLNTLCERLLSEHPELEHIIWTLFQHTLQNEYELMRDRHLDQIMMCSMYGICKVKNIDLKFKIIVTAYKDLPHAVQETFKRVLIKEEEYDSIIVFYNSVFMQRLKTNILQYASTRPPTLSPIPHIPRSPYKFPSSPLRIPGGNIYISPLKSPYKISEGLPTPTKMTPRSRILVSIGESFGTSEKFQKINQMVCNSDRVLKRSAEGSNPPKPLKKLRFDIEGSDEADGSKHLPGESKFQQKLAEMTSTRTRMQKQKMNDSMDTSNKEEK

HepG2 [2] = test: Induction of apoptosis in human HepG2 cells assessed as accumulation at G2/M phase at cytotoxic IC100 measured after 48 hrs by propidium iodide staining based flow cytometry; assay type: functional, cell-based
Method in brief: (§1)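 After 24, 48 and 72 h, cells were fixed in ice-cold 70% ethanol for 3 h, stained with propidium iodide, and cell-cycle distribution was read on a MUSE Cell Analyzer.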

HepG2 [3] = test: Induction of apoptosis in human HepG2 cells assessed as decrease in CDK expression level at cytotoxic IC100 measured after 24 hrs by Western blot method; assay type: functional; parameters: scale not given: the % may be the effect or the level left
MRC5 = test: Cytotoxicity against human MRC5 cells assessed as growth inhibition after 72 hrs by SRB assay; assay type: cell-based; details: Homo sapiens, MRC5, 72 h; read-out: IC50
Method in brief: (§2)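 Cells seeded at 2000–3000 per well and grown 24 h at 37C, then treated in triplicate with compounds dissolved in DMSO over a 40–0.3 range for 72 h. Cells were fixed with 10% TCA for 1 h, stained with 0.4% SRB in 1% acetic acid, washed with 1% acetic acid and air-dried. Bound dye was solubilized in 10 mM Tris base and read at 515 nm. % inhibition and IC50 were calculated against DMSO-only controls.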

SNU-475 [4] = test: Cytotoxicity against human SNU475 cells assessed as growth inhibition after 72 hrs by SRB assay; assay type: functional, cell-based; details: SNU-475, 72 h; method in brief: as §2
HepG2 [5] = test: Induction of apoptosis in human HepG2 cells assessed as decrease in cyclin B1 protein expression level at cytotoxic IC100 measured after 24 hrs by Western blot method; assay type: functional, cell-based
SNU-475 [6] = test: Induction of apoptosis in human SNU475 cells assessed as condensed nuclei at cytotoxic IC100 measured after 72 hrs by light microscopic method; assay type: functional, cell-based
SNU-475 [7] = test: Induction of apoptosis in human SNU475 cells assessed as condensed nuclei at cytotoxic IC100 measured after 48 hrs by DAPI/Annexin-V-Fluos staining based fluorescent microscopic method; assay type: functional, cell-based
Method in brief: (§3)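 Cells on coverslips were treated after 24 h in culture and stained 48 h later with Annexin-V-Fluos plus DAPI nuclear stain. Cells were then examined by fluorescence microscopy for Annexin V-positive cells with condensed nuclei.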

SNU-475 [8] = test: Induction of apoptosis in human SNU475 cells assessed as accumulation at G2/M phase at cytotoxic IC100 measured after 48 hrs by propidium iodide staining based flow cytometry; assay type: functional, cell-based; method in brief: as §1
SNU-475 [9] = test: Induction of apoptosis in human SNU475 cells assessed as PARP cleavage at cytotoxic IC100 measured after 24 hrs by Western blot method; assay type: functional, cell-based
Huh-7 [10] = test: Cytotoxicity against human HuH7 cells assessed as growth inhibition after 72 hrs by SRB assay; assay type: functional, cell-based; details: Huh-7, 72 h; method in brief: as §2
Mahlavu [11] = test: Growth inhibition of human Mahlavu cells at cytotoxic IC100 measured every 10 mins for first 24 hrs and every 30 mins for remaining 48 hrs by RT-CES analysis; assay type: functional, cell-based
HepG2 [12] = test: Growth inhibition of human HepG2 cells at cytotoxic IC100 measured every 10 mins for first 24 hrs and every 30 mins for remaining 48 hrs by RT-CES analysis; assay type: functional, cell-based
[13] = molecular target: T1, Retinoblastoma-associated protein (Homo sapiens); test: Inhibition of retinoblastoma phosphorylation in human SNU475 cells at cytotoxic IC100 measured after 24 hrs by Western blot method; assay type: cell-based
SNU-475 [14] = test: Increase in p21 protein expression in human SNU475 cells at cytotoxic IC100 measured after 24 hrs by Western blot method relative to control; assay type: functional
HepG2 [15] = test: Induction of apoptosis in human HepG2 cells assessed as condensed nuclei at cytotoxic IC100 measured after 48 hrs by DAPI/Annexin-V-Fluos staining based fluorescent microscopic method; assay type: functional, cell-based; method in brief: as §3
Mahlavu [16] = test: Cytotoxicity against human Mahlavu cells assessed as growth inhibition after 72 hrs by SRB assay; assay type: functional, cell-based; method in brief: as §2
HepG2 [17] = test: Induction of apoptosis in human HepG2 cells assessed as condensed nuclei at cytotoxic IC100 measured after 72 hrs by light microscopic method; assay type: functional, cell-based
SNU-475 [18] = test: Growth inhibition of human SNU475 cells at cytotoxic IC100 measured every 10 mins for first 24 hrs and every 30 mins for remaining 48 hrs by RT-CES analysis; assay type: functional, cell-based
SNU-475 [19] = test: Induction of apoptosis in human SNU475 cells assessed as decrease in CDK expression level at cytotoxic IC100 measured after 24 hrs by Western blot method; assay type: functional, cell-based
MCF-12A = test: Cytotoxicity against human MCF12A cells assessed as growth inhibition after 72 hrs by SRB assay; assay type: cell-based; method in brief: as §2
HCT-116 = test: Cytotoxicity against human HCT116 cells assessed as growth inhibition after 72 hrs by SRB assay; assay type: functional, cell-based; details: HCT-116, 72 h; method in brief: as §2
Homo sapiens = species on record: Homo sapiens; test: Inhibition of tubulin polymerization (unknown origin)
Huh-7 [20] = test: Growth inhibition of human HuH7 cells at cytotoxic IC100 measured every 10 mins for first 24 hrs and every 30 mins for remaining 48 hrs by RT-CES analysis; assay type: functional, cell-based
MCF7 = test: Cytotoxicity against human MCF7 cells assessed as growth inhibition after 72 hrs by SRB assay; assay type: functional, cell-based; details: MCF7, 72 h; method in brief: as §2
SNU-475 [21] = test: Induction of apoptosis in human SNU475 cells assessed as accumulation at subG1 phase at cytotoxic IC100 measured after 72 hrs by propidium iodide staining based flow cytometry; assay type: functional, cell-based; method in brief: as §1
HepG2 [22] = test: Induction of apoptosis in human HepG2 cells assessed as accumulation at subG1 phase at cytotoxic IC100 measured after 72 hrs by propidium iodide staining based flow cytometry; assay type: functional, cell-based; method in brief: as §1
[23] = molecular target: G2/mitotic-specific cyclin-B1 (Homo sapiens) (UniProt P14635); test: Inhibition of Cyclin B1 phosphorylation at Ser147 residue in human HepG2 cells at cytotoxic IC100 measured after 24 hrs by Western blot method; assay type: cell-based
Sequence of G2/mitotic-specific cyclin-B1 (Homo sapiens) (P14635 whole entry): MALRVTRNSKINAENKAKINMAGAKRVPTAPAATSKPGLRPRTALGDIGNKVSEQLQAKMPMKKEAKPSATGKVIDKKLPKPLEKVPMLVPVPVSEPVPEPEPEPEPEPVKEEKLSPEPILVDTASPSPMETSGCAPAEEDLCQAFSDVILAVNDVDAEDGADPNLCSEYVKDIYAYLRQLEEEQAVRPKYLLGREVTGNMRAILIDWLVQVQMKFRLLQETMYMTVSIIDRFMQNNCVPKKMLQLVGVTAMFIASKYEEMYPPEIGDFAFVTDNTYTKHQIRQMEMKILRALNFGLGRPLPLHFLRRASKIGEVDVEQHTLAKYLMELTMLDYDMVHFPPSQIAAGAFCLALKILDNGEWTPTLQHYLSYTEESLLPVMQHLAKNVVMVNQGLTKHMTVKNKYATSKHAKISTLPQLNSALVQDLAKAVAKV

HepG2 [24] = test: Induction of apoptosis in human HepG2 cells assessed as PARP cleavage at cytotoxic IC100 measured after 24 hrs by Western blot method; assay type: functional, cell-based
HepG2 [25] = test: Increase in p21 protein expression in human HepG2 cells at cytotoxic IC100 measured after 24 hrs by Western blot method relative to control; assay type: functional
HepG2 [26] = test: Cytotoxicity against human HepG2 cells assessed as growth inhibition after 72 hrs by SRB assay; assay type: functional, cell-based; details: HepG2, 72 h; method in brief: as §2

## COc1ccc(OC)c(C(=O)/C=C/c2cn(-c3ccccc3)nc2-c2cccnc2)c1
[1]
  inhibition: Active
HepG2 [2]
  Activity: Active
HepG2 [3]
  Activity: 50%
MRC5
  IC50: 2700 nM
SNU-475 [4]
  IC50: 1900 nM
HepG2 [5]
  Activity: Active
SNU-475 [6]
  Activity: Active
SNU-475 [7]
  Activity: Active
SNU-475 [8]
  Activity: Active
SNU-475 [9]
  Activity: Active
Huh-7 [10]
  IC50: 1300 nM
Mahlavu [11]
  growth inhibition (GI): Active
HepG2 [12]
  growth inhibition (GI): Active
[13]
  inhibition: Active
SNU-475 [14]
  fold change (FC): 2
HepG2 [15]
  Activity: Active
Mahlavu [16]
  IC50: 2000 nM
HepG2 [17]
  Activity: Active
SNU-475 [18]
  growth inhibition (GI): Active
SNU-475 [19]
  Activity: Active
MCF-12A
  IC50: 2400 nM
HCT-116
  IC50: 1000 nM
Homo sapiens
  inhibition: inactive
Huh-7 [20]
  growth inhibition (GI): Active
MCF7
  IC50: 1500 nM
SNU-475 [21]
  Activity: Active
HepG2 [22]
  Activity: Active
[23]
  inhibition: 50%
HepG2 [24]
  Activity: Active
HepG2 [25]
  fold change (FC): 5 - 6
HepG2 [26]
  IC50: 3400 nM
